Measured values reported in ChEMBL document CHEMBL4819003, “Optimization of novel oxidative DIMs as Nur77 modulators of the Nur77-Bcl-2 apoptotic pathway” (Eur J Med Chem, 2021).
Calls of active or inactive are those of the source. The calls are words filed in the database; no cut-off is given here.

Assays:
SW-620 = assay: Induction of apoptosis in human SW-620 cells assessed as PARP cleavage at 0.5 uM measured after 6 hrs by western blot assay; assay type: functional, cell-based
Procedure, shortened: (§1)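 Cells exposed to 0.5 µM for 6 h. Lysates resolved by SDS-PAGE and blotted to PVDF, blocked in 5% milk/TBST, probed with primary antibodies at 1:1000, ECL detection. Apoptosis scored as the densitometric ratio of cleaved PARP band to intact PARP band; mean ± SD, n = 3.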

HCT-116 = assay: Induction of apoptosis in human HCT-116 cells assessed as PARP cleavage at 0.5 uM measured after 6 hrs by western blot assay; assay type: functional, cell-based; procedure, shortened: as §1
Mus musculus = assay: Antitumour activity against FVB/N mammary tumor MMTV-PyMT mouse model assessed as inhibition of tumour growth at 3 mg/kg, po administered daily for 14 days; assay type: functional, organism-based; details: time 14.0 day
Procedure, shortened: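 Female MMTV-PyMT transgenic mice (FVB/N background), 12 weeks old, randomized n = 6 per group; daily oral gavage 3 mg/kg for 14 days. Dosing solution: DMSO stock diluted in normal saline with 5.0% (V/V) Tween-80 to 3 mg/mL. Tumours weighed at end; mean ± SD, Student's t-test versus untreated controls.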

MEF [1] = assay: Induction of apoptosis in mouse MEF cells deficient in Bcl2 assessed as PARP cleavage at 0.5 uM measured after 6 hrs by Western blot assay; assay type: functional, cell-based
Procedure, shortened: (§2)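 Wild-type, Nur77−/− or Bcl-2−/− mouse embryonic fibroblasts grown in DMEM with 10% FBS and treated with 0.5 µM for 6 h. PARP cleavage detected by western blot, primary antibodies at 1:1000, ECL.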

MEF [2] = assay: Induction of apoptosis in wild type mouse MEF cells assessed as PARP cleavage at 0.5 uM measured after 6 hrs by western blot assay; assay type: functional, cell-based; procedure, shortened: as §2
MDA-MB-231 = assay: Induction of apoptosis in human MDA-MB-231 cells assessed as PARP cleavage at 0.5 uM measured after 6 hrs by western blot assay; assay type: functional, cell-based; procedure, shortened: as §1
[3] = biological target: T1, Nuclear receptor subfamily 4immunitygroup A member 1 (Homo sapiens, UniProt P22736); assay: Modulation of Myc-Nur77-LBD (unknown origin) transfected in human HEK293T cells assessed as induction of Myc-Nur77 mitochondrial targeting by measuring increase in Myc-Nur77 accumulation in mitochondria at 0.5 uM measured after 2 hrs by Mito-tracker dye based confocal microscopy method; details: filed as modulator
Procedure, shortened: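 HEK293T cells transfected with Myc-Nur77-LBD were given 0.5 μM compound for 2 h, stained with Mito-Tracker and immunostained. Nur77 mitochondrial localisation was visualised by confocal microscopy.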

[4] = biological target: T1, Nuclear receptor subfamily 4immunitygroup A member 1; assay: Modulation of Myc-Nur77 (unknown origin) transfected in human HEK293T cells assessed as induction of Myc-Nur77 mitochondrial targeting by measuring increase in Myc-Nur77 accumulation in mitochondria at 0.5 uM measured after 2 hrs by western blot analysis; details: filed as modulator
Procedure, shortened: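 HEK293T cells transfected with Myc-Nur77 were exposed to 0.5 μM compound for 2 h. Cells were homogenised in sucrose Buffer D; 500 g then 5000 g spins gave a mitochondrial pellet. Whole-cell and mitochondrial fractions were western blotted for Myc-Nur77, with PARP and Tom20 as fraction-purity markers.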

BT-549 = assay: Induction of apoptosis in human BT-549 cells assessed as PARP cleavage at 0.5 uM measured after 6 hrs by western blot assay; assay type: functional, cell-based; procedure, shortened: as §1

T1 sequence (P22736 whole entry, the tested form may be a part): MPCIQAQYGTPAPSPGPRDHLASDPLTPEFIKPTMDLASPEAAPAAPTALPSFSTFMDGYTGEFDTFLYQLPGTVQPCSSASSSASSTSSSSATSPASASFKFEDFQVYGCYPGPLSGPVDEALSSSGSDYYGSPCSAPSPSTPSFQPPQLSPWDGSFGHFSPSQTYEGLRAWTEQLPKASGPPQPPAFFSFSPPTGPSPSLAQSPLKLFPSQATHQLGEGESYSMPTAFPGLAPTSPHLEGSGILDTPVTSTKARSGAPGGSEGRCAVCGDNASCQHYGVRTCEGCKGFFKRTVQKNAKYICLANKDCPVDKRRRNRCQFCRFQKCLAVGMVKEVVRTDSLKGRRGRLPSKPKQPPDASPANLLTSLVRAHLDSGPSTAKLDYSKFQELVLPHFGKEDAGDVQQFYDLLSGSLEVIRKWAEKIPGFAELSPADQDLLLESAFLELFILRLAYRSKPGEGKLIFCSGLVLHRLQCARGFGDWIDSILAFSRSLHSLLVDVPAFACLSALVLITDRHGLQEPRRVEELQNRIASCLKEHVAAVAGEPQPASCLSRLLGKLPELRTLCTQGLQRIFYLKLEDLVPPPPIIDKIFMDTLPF

Activity [3]: Active | Activity [4]: Active
Structure (SMILES): FC(F)(F)c1ccc([C+](c2c[nH]c3ccccc23)c2c[nH]c3ccccc23)cc1
Activity (SW-620): Active | Activity (HCT-116): Active | Activity (Mus musculus): Active | Activity (MEF [1]): inactive | Activity (MEF [2]): Active | Activity (MDA-MB-231): Active | Activity (BT-549): Active
